Published values pooled from the literature.
Each line is one published result; the experiments were not run side by side.
Target: Mitogen-activated protein kinase kinase kinase 2 (MAP3K2, Homo sapiens, UniProt Q9Y2U5)
Residues used in one study (Q9Y2U5 1-619): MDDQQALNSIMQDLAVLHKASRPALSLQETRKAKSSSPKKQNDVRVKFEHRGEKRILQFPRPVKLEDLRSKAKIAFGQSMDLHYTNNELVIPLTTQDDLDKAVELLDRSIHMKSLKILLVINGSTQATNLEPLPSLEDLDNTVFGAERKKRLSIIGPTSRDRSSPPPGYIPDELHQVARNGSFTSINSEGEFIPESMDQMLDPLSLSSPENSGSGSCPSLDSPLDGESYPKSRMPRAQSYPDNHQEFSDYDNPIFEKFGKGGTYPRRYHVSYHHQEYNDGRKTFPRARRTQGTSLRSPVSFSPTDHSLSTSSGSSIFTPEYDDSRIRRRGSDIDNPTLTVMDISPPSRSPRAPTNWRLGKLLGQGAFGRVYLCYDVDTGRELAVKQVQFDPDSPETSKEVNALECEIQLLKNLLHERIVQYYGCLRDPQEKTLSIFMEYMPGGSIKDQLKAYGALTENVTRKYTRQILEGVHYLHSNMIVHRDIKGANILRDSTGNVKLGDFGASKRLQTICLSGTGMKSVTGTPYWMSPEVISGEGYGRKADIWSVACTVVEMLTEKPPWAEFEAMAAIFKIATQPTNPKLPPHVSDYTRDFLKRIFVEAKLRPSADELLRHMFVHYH

effect on | method | concentration | remaining binding [%] | SMILES
cell-free assay | competition with immobilised ligand | 1 µM | 79 | O=C(Nc1cccnn1)N1CC(C/C=C/c2cncc(Oc3ccc(C(F)(F)F)cn3)n2)C1
binding | competition with immobilised ligand | 1 µM | 68 | COc1cnc(Nc2cccc(S(N)(=O)=O)c2)nc1N1CCN(c2ccccc2)CC1
binding |  | 1 µM | 100 | N[C@@H]1CCN(c2nccc(-c3cnn4ncccc34)n2)C1
cell-free assay | competition with immobilised ligand | 1 µM | 83 | C[C@@H]1CN(c2cc(-c3nn(C)c4ccc(OC5(C)CC5)cc34)ncn2)C[C@H](C)O1
binding |  | 1 µM | 96 | CN(CCCC(F)(F)F)c1nccc(-c2cnn3ncccc23)n1
binding | competition with immobilised ligand | 1 µM | 20 | O=C(c1ccc(Nc2ncc(Cl)c(-c3cc4ccccc4s3)n2)cc1)N1CCC(N2CCCC2)CC1
binding | competition with immobilised ligand | 1 µM | 86 | CNC(=O)[C@@H]1CC[C@@H](n2c(-c3ccc4cnccc4c3)nc3ccc(C(=O)NCc4cccc(C(N)=O)c4)cc32)C1
binding | competition with immobilised ligand | 1 µM | 24 | O=C(NCCCN1CCOCC1)c1ccc(Nc2nccc(-c3cc4ccccc4s3)n2)cc1
cell-free assay | competition with immobilised ligand | 5 µM | 91 | COc1ncc2cc3ccccc3nc2c1C#N
binding | competition with immobilised ligand | 1 µM | 5.1 | Cc1cnc(Nc2ccc(C(=O)N3CCC(N4CCCC4)CC3)cc2)nc1-c1cc2ccccc2s1
binding | competition with immobilised ligand | 1 µM | 85 | Nc1ncc2c(n1)-c1c([nH]c3ccc(C#CC4CC4)cc13)CCCC2
binding | competition with immobilised ligand | 1 µM | 60 | Cc1nc(N2CC[C@@H](O)C2)ncc1-c1cc(C(F)(F)F)cc2[nH]ncc12
binding |  | 1 µM | 87 | COc1ccnn2ncc(-c3ccnc(N(C)C)n3)c12
cell-free assay | competition with immobilised ligand | 1 µM | 85 | CCC(=N\O)/C(C)=C/c1ccc(F)cc1
binding |  | 1 µM | 79 | C[C@@H]1CCN(c2nccc(-c3cnn4ncccc34)n2)C1
cell-free assay | competition with immobilised ligand | 1 µM | 100 | O=C(O)[C@@H]1[C@@H](Cn2nnc3ccccc3c2=O)CC[C@H]1C(=O)c1ccc(OCCC2CCOCC2)cc1
binding | competition with immobilised ligand | 1 µM | 94 | O=C(Nc1c[nH]nc1C(=O)NC1CCNCC1)c1cc(F)cc(F)c1
binding |  | 1 µM | 58 | c1cnn2ncc(-c3ccnc(N4CCC45COC5)n3)c2c1
cell-free assay | competition with immobilised ligand | 5 µM | 79 | FC(F)(F)Oc1cccc(-c2cnc3ccc(-c4ccncc4)nn23)c1
binding |  | 1 µM | 78 | CN(C)c1nccc(-c2cnn3ncccc23)n1
cell-free assay | competition with immobilised ligand | 1 µM | 100 | Cc1c(NC(=O)c2cc(C(N)=O)nc3cc(F)ccc23)c(C(F)(F)F)nn1Cc1ccc(C(C)(C)C)cc1
